In brackets after ≈: the same amount, converted by molar mass.
Assays:
Type in all cases: functional
Streptococcus pyogenes = assay: Minimum inhibitory concentration against Streptococcus pyogenes C203 in vitro.
Mus musculus [1] = assay: In vivo potency against Escherichia coli vogel using mouse protection assay when given subcutaneously; conditions: sc, read-out: PD50
Streptococcus pneumoniae [2] = assay: In vivo potency against Streptococcus pneumoniae using mouse protection assay following s.c. administration.; conditions: sc, read-out: PD50
Staphylococcus aureus [3] = assay: Minimum inhibitory concentration against Staphylococcus aureus H228 in vitro.
Providencia rettgeri = assay: Minimum inhibitory concentration against Providencia rettgeri H1771 in vitro.
Klebsiella pneumoniae = assay: Minimum inhibitory concentration against Klebsiella pneumoniae MGH-2 in vitro.
Staphylococcus aureus [4] = assay: In vivo potency against Staphylococcus aureus using mouse protection assay following p.o. administration.; conditions: po, read-out: PD50
Escherichia coli [5] = assay: Minimum inhibitory concentration against Escherichia coli vogel in vitro.
Mus musculus [6] = assay: In vivo potency against Escherichia coli vogel using mouse protection assay when given perorally; conditions: po, read-out: PD50
Escherichia coli [7] = assay: Minimum concentration needed to produce linear DNA at an intensity relative to oxolinic at 10 ug/mL in Escherichia coli H560 in vitro.
How it was run: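 DNA gyrase cleavage test, run as previously described: end point is the lowest drug level (µg/mL) that yields linear DNA at a band intensity matching oxolinic acid at 10 µg/mL. Values come from duplicate or triplicate experiments and are stated as accurate to ±50%.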

Staphylococcus aureus [8] = assay: Minimum inhibitory concentration against Staphylococcus aureus UC-76 in vitro.
Escherichia coli [9] = assay: Minimum inhibitory concentration against Escherichia coli H560 in vitro.
Streptococcus pneumoniae [10] = assay: In vivo potency against Streptococcus pneumoniae using mouse protection assay following p.o. administration.; conditions: po, read-out: PD50
Enterococcus faecalis = assay: Minimum inhibitory concentration against Streptococcus faecalis MGH-2 in vitro.
Staphylococcus aureus [11] = assay: In vivo potency against Staphylococcus aureus using mouse protection assay following s.c. administration.; conditions: sc, read-out: PD50
Streptococcus pneumoniae [12] = assay: Minimum inhibitory concentration against Streptococcus pneumoniae SV-1 in vitro.
Pseudomonas aeruginosa = assay: Minimum inhibitory concentration against Pseudomonas aeruginosa UI-18 in vitro.
Enterobacter cloacae = assay: Minimum inhibitory concentration against Enterobacter cloacae HA 2646 in vitro.

## CCNCC1CCN(c2nc3c(cc2F)c(=O)c(C(=O)O)cn3C2CC2)C1 (stereo not drawn)
Streptococcus pyogenes
  MIC: 0.1 µg/mL (≈ 0.267 µM)
Mus musculus [1]
  ED50: 1 mg/kg
Streptococcus pneumoniae [2]
  ED50: 6 mg/kg
Staphylococcus aureus [3]
  MIC: 0.1 µg/mL (≈ 0.267 µM)
Providencia rettgeri
  MIC: 0.8 µg/mL (≈ 2.14 µM)
Klebsiella pneumoniae
  MIC: 0.1 µg/mL (≈ 0.267 µM)
Staphylococcus aureus [4]
  ED50: 62 mg/kg
Escherichia coli [5]
  MIC: 0.1 µg/mL (≈ 0.267 µM)
Mus musculus [6]
  ED50: 7 mg/kg
Escherichia coli [7]
  DNA cleavage conc (gyrase): 0.75 µg/mL
Staphylococcus aureus [8]
  MIC: 0.05 µg/mL (≈ 0.134 µM)
Escherichia coli [9]
  MIC: 0.05 µg/mL (≈ 0.134 µM)
Streptococcus pneumoniae [10]
  ED50: 16 mg/kg
Enterococcus faecalis
  MIC: 0.1 µg/mL (≈ 0.267 µM)
Staphylococcus aureus [11]
  ED50: 15 mg/kg
Streptococcus pneumoniae [12]
  MIC: 0.1 µg/mL (≈ 0.267 µM)
Pseudomonas aeruginosa
  MIC: 0.8 µg/mL (≈ 2.14 µM)
Enterobacter cloacae
  MIC: 0.2 µg/mL (≈ 0.534 µM)

## CN(C)CC1CCN(c2cc3c(cc2F)c(=O)c(C(=O)O)cn3C2CC2)C1 (stereo not drawn)
Streptococcus pyogenes
  MIC: 0.2 µg/mL (≈ 0.536 µM)
Mus musculus [1]
  ED50: 2 mg/kg
Streptococcus pneumoniae [2]
  ED50: 9 mg/kg
Staphylococcus aureus [3]
  MIC: 0.1 µg/mL (≈ 0.268 µM)
Providencia rettgeri
  MIC: 0.4 µg/mL (≈ 1.07 µM)
Klebsiella pneumoniae
  MIC: 0.2 µg/mL (≈ 0.536 µM)
Staphylococcus aureus [4]
  ED50: 47 mg/kg
Escherichia coli [5]
  MIC: 0.1 µg/mL (≈ 0.268 µM)
Mus musculus [6]
  ED50: 4 mg/kg
Escherichia coli [7]
  DNA cleavage conc (gyrase): 0.75 µg/mL
Staphylococcus aureus [8]
  MIC: 0.1 µg/mL (≈ 0.268 µM)
Escherichia coli [9]
  MIC: 0.1 µg/mL (≈ 0.268 µM)
Streptococcus pneumoniae [10]
  ED50: 18 mg/kg
Enterococcus faecalis
  MIC: 0.2 µg/mL (≈ 0.536 µM)
Staphylococcus aureus [11]
  ED50: 26 mg/kg
Streptococcus pneumoniae [12]
  MIC: 0.1 µg/mL (≈ 0.268 µM)
Pseudomonas aeruginosa
  MIC: 1.6 µg/mL (≈ 4.28 µM)
Enterobacter cloacae
  MIC: 0.1 µg/mL (≈ 0.268 µM)

## O=C(O)c1cn(C2CC2)c2c(F)c(N3CCNCC3)c(F)cc2c1=O
Streptococcus pyogenes
  MIC: 0.8 µg/mL (≈ 2.29 µM)
Mus musculus [1]
  ED50: 0.3 mg/kg
Streptococcus pneumoniae [2]
  ED50: 29 mg/kg
Staphylococcus aureus [3]
  MIC: 0.4 µg/mL (≈ 1.15 µM)
Providencia rettgeri
  MIC: 0.1 µg/mL (≈ 0.286 µM)
Klebsiella pneumoniae
  MIC: 0.1 µg/mL (≈ 0.286 µM)
Staphylococcus aureus [4]
  ED50: 7 mg/kg
Escherichia coli [5]
  MIC: 0.1 µg/mL (≈ 0.286 µM)
Mus musculus [6]
  ED50: 0.5 mg/kg
Escherichia coli [7]
  DNA cleavage conc (gyrase): 0.5 µg/mL
Staphylococcus aureus [8]
  MIC: 0.1 µg/mL (≈ 0.286 µM)
Escherichia coli [9]
  MIC: 0.025 µg/mL (≈ 0.0716 µM)
Streptococcus pneumoniae [10]
  ED50: 59 mg/kg
Enterococcus faecalis
  MIC: 0.4 µg/mL (≈ 1.15 µM)
Staphylococcus aureus [11]
  ED50: 3 mg/kg
Streptococcus pneumoniae [12]
  MIC: 0.8 µg/mL (≈ 2.29 µM)
Pseudomonas aeruginosa
  MIC: 0.2 µg/mL (≈ 0.573 µM)
Enterobacter cloacae
  MIC: 0.05 µg/mL (≈ 0.143 µM)

## CN(C)CC1CCN(c2c(F)cc3c(=O)c(C(=O)O)cn(C4CC4)c3c2F)C1 (stereo not drawn)
Streptococcus pyogenes
  MIC: 0.05 µg/mL (≈ 0.128 µM)
Mus musculus [1]
  ED50: 1 mg/kg
Streptococcus pneumoniae [2]
  ED50: 5 mg/kg
Staphylococcus aureus [3]
  MIC: 0.025 µg/mL (≈ 0.0639 µM)
Providencia rettgeri
  MIC: 0.8 µg/mL (≈ 2.04 µM)
Klebsiella pneumoniae
  MIC: 0.2 µg/mL (≈ 0.511 µM)
Staphylococcus aureus [4]
  ED50: 45 mg/kg
Escherichia coli [5]
  MIC: 0.2 µg/mL (≈ 0.511 µM)
Mus musculus [6]
  ED50: 2 mg/kg
Escherichia coli [7]
  DNA cleavage conc (gyrase): 0.1 µg/mL
Staphylococcus aureus [8]
  MIC: 0.025 µg/mL (≈ 0.0639 µM)
Escherichia coli [9]
  MIC: 0.025 µg/mL (≈ 0.0639 µM)
Streptococcus pneumoniae [10]
  ED50: 5 mg/kg
Enterococcus faecalis
  MIC: 0.025 µg/mL (≈ 0.0639 µM)
Staphylococcus aureus [11]
  ED50: 20 mg/kg
Streptococcus pneumoniae [12]
  MIC: 0.05 µg/mL (≈ 0.128 µM)
Pseudomonas aeruginosa
  MIC: 0.8 µg/mL (≈ 2.04 µM)
Enterobacter cloacae
  MIC: 0.2 µg/mL (≈ 0.511 µM)

## CN(C)CC1CCN(c2c(F)cc3c(=O)c(C(=O)O)cn(C4CC4)c3c2Cl)C1 (stereo not drawn)
Streptococcus pyogenes
  MIC: 0.025 µg/mL (≈ 0.0613 µM)
Mus musculus [1]
  ED50: 2 mg/kg
Streptococcus pneumoniae [2]
  ED50: 2 mg/kg
Staphylococcus aureus [3]
  MIC: 0.013 µg/mL (≈ 0.0319 µM)
Providencia rettgeri
  MIC: 0.4 µg/mL (≈ 0.981 µM)
Klebsiella pneumoniae
  MIC: 0.1 µg/mL (≈ 0.245 µM)
Staphylococcus aureus [4]
  ED50: 61 mg/kg
Escherichia coli [5]
  MIC: 0.1 µg/mL (≈ 0.245 µM)
Mus musculus [6]
  ED50: 4 mg/kg
Escherichia coli [7]
  DNA cleavage conc (gyrase): 1 µg/mL
Staphylococcus aureus [8]
  MIC: 0.006 µg/mL (≈ 0.0147 µM)
Escherichia coli [9]
  MIC: 0.025 µg/mL (≈ 0.0613 µM)
Streptococcus pneumoniae [10]
  ED50: 2 mg/kg
Enterococcus faecalis
  MIC: 0.05 µg/mL (≈ 0.123 µM)
Staphylococcus aureus [11]
  ED50: 38 mg/kg
Streptococcus pneumoniae [12]
  MIC: 0.006 µg/mL (≈ 0.0147 µM)
Pseudomonas aeruginosa
  MIC: 0.8 µg/mL (≈ 1.96 µM)
Enterobacter cloacae
  MIC: 0.2 µg/mL (≈ 0.49 µM)

## NC1CCN(c2nc3c(cc2F)c(=O)c(C(=O)O)cn3C2CC2)C1 (stereo not drawn)
Streptococcus pyogenes
  MIC: 0.2 µg/mL (≈ 0.602 µM)
Mus musculus [1]
  ED50: 0.6 mg/kg
Streptococcus pneumoniae [2]
  ED50: 33 mg/kg
Staphylococcus aureus [3]
  MIC: 0.2 µg/mL (≈ 0.602 µM)
Providencia rettgeri
  MIC: 0.1 µg/mL (≈ 0.301 µM)
Klebsiella pneumoniae
  MIC: 0.025 µg/mL (≈ 0.0752 µM)
Staphylococcus aureus [4]
  ED50: 7 mg/kg
Escherichia coli [5]
  MIC: 0.013 µg/mL (≈ 0.0391 µM)
Mus musculus [6]
  ED50: 2 mg/kg
Escherichia coli [7]
  DNA cleavage conc (gyrase): 1 µg/mL
Staphylococcus aureus [8]
  MIC: 0.013 µg/mL (≈ 0.0391 µM)
Escherichia coli [9]
  MIC: 0.006 µg/mL (≈ 0.0181 µM)
Streptococcus pneumoniae [10]
  ED50: 58 mg/kg
Enterococcus faecalis
  MIC: 0.2 µg/mL (≈ 0.602 µM)
Staphylococcus aureus [11]
  ED50: 3 mg/kg
Streptococcus pneumoniae [12]
  MIC: 0.2 µg/mL (≈ 0.602 µM)
Pseudomonas aeruginosa
  MIC: 0.05 µg/mL (≈ 0.15 µM)
Enterobacter cloacae
  MIC: 0.05 µg/mL (≈ 0.15 µM)

## CN(C)CC1CCN(c2nc3c(cc2F)c(=O)c(C(=O)O)cn3C2CC2)C1 (stereo not drawn)
Streptococcus pyogenes
  MIC: 0.1 µg/mL (≈ 0.267 µM)
Mus musculus [1]
  ED50: 1 mg/kg
Streptococcus pneumoniae [2]
  ED50: 7 mg/kg
Staphylococcus aureus [3]
  MIC: 0.1 µg/mL (≈ 0.267 µM)
Providencia rettgeri
  MIC: 0.8 µg/mL (≈ 2.14 µM)
Klebsiella pneumoniae
  MIC: 0.2 µg/mL (≈ 0.534 µM)
Staphylococcus aureus [4]
  ED50: 31 mg/kg
Escherichia coli [5]
  MIC: 0.05 µg/mL (≈ 0.134 µM)
Mus musculus [6]
  ED50: 2 mg/kg
Escherichia coli [7]
  DNA cleavage conc (gyrase): 0.75 µg/mL
Staphylococcus aureus [8]
  MIC: 0.05 µg/mL (≈ 0.134 µM)
Escherichia coli [9]
  MIC: 0.05 µg/mL (≈ 0.134 µM)
Streptococcus pneumoniae [10]
  ED50: 7 mg/kg
Enterococcus faecalis
  MIC: 0.2 µg/mL (≈ 0.534 µM)
Staphylococcus aureus [11]
  ED50: 27 mg/kg
Streptococcus pneumoniae [12]
  MIC: 0.05 µg/mL (≈ 0.134 µM)
Pseudomonas aeruginosa
  MIC: 0.4 µg/mL (≈ 1.07 µM)
Enterobacter cloacae
  MIC: 0.1 µg/mL (≈ 0.267 µM)

## Cl.Cl.NC1CCN(c2cc3c(cc2F)c(=O)c(C(=O)O)cn3C2CC2)C1 (stereo not drawn)
Streptococcus pyogenes
  MIC: 0.1 µg/mL
Mus musculus [1]
  ED50: 0.5 mg/kg
Streptococcus pneumoniae [2]
  ED50: 4 mg/kg
Staphylococcus aureus [3]
  MIC: 0.1 µg/mL
Providencia rettgeri
  MIC: 0.1 µg/mL
Klebsiella pneumoniae
  MIC: 0.1 µg/mL
Staphylococcus aureus [4]
  ED50: 49.5 mg/kg
Escherichia coli [5]
  MIC: 0.025 µg/mL
Mus musculus [6]
  ED50: 3 mg/kg
Escherichia coli [7]
  DNA cleavage conc (gyrase): 0.1 µg/mL
Staphylococcus aureus [8]
  MIC: 0.025 µg/mL
Escherichia coli [9]
  MIC: 0.006 µg/mL
Streptococcus pneumoniae [10]
  ED50: 43 mg/kg
Enterococcus faecalis
  MIC: 0.1 µg/mL
Streptococcus pneumoniae [12]
  MIC: 0.05 µg/mL
Pseudomonas aeruginosa
  MIC: 0.1 µg/mL
Enterobacter cloacae
  MIC: 0.025 µg/mL

## O=C(O)c1cn(C2CC2)c2cc(N3CCNCC3)c(F)cc2c1=O [CIPROFLOXACIN]
Streptococcus pyogenes
  MIC: 0.8 µg/mL (≈ 2.41 µM)
Mus musculus [1]
  ED50: 0.3 mg/kg
Streptococcus pneumoniae [2]
  ED50: 19 mg/kg
Staphylococcus aureus [3]
  MIC: 3.1 µg/mL (≈ 9.36 µM)
Providencia rettgeri
  MIC: 0.1 µg/mL (≈ 0.302 µM)
Klebsiella pneumoniae
  MIC: 0.1 µg/mL (≈ 0.302 µM)
Staphylococcus aureus [4]
  ED50: 25 mg/kg
Mus musculus [6]
  ED50: 1 mg/kg
Staphylococcus aureus [8]
  MIC: 0.2 µg/mL (≈ 0.604 µM)
Escherichia coli [9]
  MIC: 0.025 µg/mL (≈ 0.0754 µM)
Streptococcus pneumoniae [10]
  ED50: > 100 mg/kg
Enterococcus faecalis
  MIC: 0.8 µg/mL (≈ 2.41 µM)
Staphylococcus aureus [11]
  ED50: 5 mg/kg
Streptococcus pneumoniae [12]
  MIC: 1.6 µg/mL (≈ 4.83 µM)
Pseudomonas aeruginosa
  MIC: 0.4 µg/mL (≈ 1.21 µM)

From ChEMBL document CHEMBL1124270, “Quinolone antibacterial agents. Synthesis and structure-activity relationships of 8-substituted quinoline-3-carboxylic acids and 1,8-naphthyridine-3-carboxylic acids” (1988)
